To fix the notation:
B1: Osa-1-4 twister ribozyme (parent)
chain: CCGCCUAACACUGCCAAUGCCGGUCCCAAGCCCGGAUAAAAGUGGAGGGGGCGG

The variants in this data set derive from B1. The data set can be described thus: self-cleavage, relative activity (ratio to wild type); higher = more cleavage; co-transcriptional. The essentials:
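The 48 positions downstream of the cleavage site in a DNA template for a 54-nucleotide Oryza sativa twister ribozyme carried 97 % wild-type base and 1 % of each other base. After in vitro transcription (2 h, 37 °C) with co-transcriptional self-cleavage, the RNA was reverse-transcribed with a template-switching oligonucleotide, PCR-amplified and deep-sequenced. Relative activity is the fraction cleaved, judged by reads with or without upstream sequence and normalised to wild type.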
With G50A U18G, the self-cleavage was 0.79.

For the variant G51C U37G, the self-cleavage worked out at 0.18.

Regarding G51C U37C, the self-cleavage amounted to 0.14.

In the case of G51C U37A, the self-cleavage turned out to be 0.08.

As for G50C, the self-cleavage was found to be 1.03.

Take G50A: the self-cleavage was determined as 0.76.

As to G50U, the self-cleavage came to 1.02.

As to C52A G53U, the self-cleavage was 0.8.

Regarding C52A G53C, the self-cleavage was found to be 0.5.

On to C52A G53A, for which the self-cleavage turned out to be 0.92.

As to G50A G54C, the self-cleavage came out at 0.99.

Take G50A G54A: the self-cleavage was found to be 0.97.

With G50A G54U, the self-cleavage was 0.96.

With G49C U37G, the self-cleavage amounted to 0.08.

Regarding G49C U37C, the self-cleavage came to 0.07.

With G49C U37A, the self-cleavage was found to be 0.05.

With C52G G35A, the self-cleavage worked out at 0.84.

Turning to C52G G35C, the self-cleavage is 0.36.

With C52G G35U, the self-cleavage was 0.91.

In the case of C52U G22C, the self-cleavage was 0.17.

C52U G22A: the self-cleavage was 0.91.

Consider C52U G22U, for which the self-cleavage was found to be 0.88.

As to C52G G50U, the self-cleavage worked out at 0.24.

In the case of C52G G50C, the self-cleavage was 0.09.

Consider C52G G50A, for which the self-cleavage was found to be 0.85.

As for G51A U18G, the self-cleavage worked out at 0.64.

On to G51A U18C, for which the self-cleavage was found to be 0.46.

Turning to G51A U18A, the self-cleavage came out at 0.62.

For the variant C52A G49A, the self-cleavage amounted to 0.21.

As for C52A G49U, the self-cleavage was found to be 0.1.

On to C52A G49C, for which the self-cleavage was 0.08.

In the case of C52G U37G, the self-cleavage was determined as 1.02.

With C52G U37C, the self-cleavage was 1.05.

Turning to C52G U37A, the self-cleavage came to 0.81.

Turning to G49C U43A, the self-cleavage was found to be 0.08.

With G49C U43G, the self-cleavage was 0.04.

For the variant G49C U43C, the self-cleavage is 0.1.

G51U U43C: the self-cleavage stood at 0.11.

In the case of G51U U43A, the self-cleavage was 0.13.

In the case of G51U U43G, the self-cleavage worked out at 0.08.

Consider C52G U12A, for which the self-cleavage was 0.85.

C52G U12G: the self-cleavage turned out to be 0.32.

Turning to C52G U12C, the self-cleavage was found to be 0.58.

As to G50C U37G, the self-cleavage was found to be 1.04.

As for G50C U37C, the self-cleavage amounted to 1.05.

Take G50C U37A: the self-cleavage was 0.78.

For the variant C52G U24C, the self-cleavage turned out to be 0.22.

Consider C52G U24A, for which the self-cleavage is 0.23.

Consider C52G U24G, for which the self-cleavage was 0.06.

C52G G13A: the self-cleavage is 0.12.

Consider C52G G13U, for which the self-cleavage worked out at 0.06.

With C52G G13C, the self-cleavage is 0.07.

On to C52G G30U, for which the self-cleavage stood at 0.05.

C52G G30C: the self-cleavage came out at 0.07.

Take C52G G30A: the self-cleavage came to 0.06.

For G50A U37C, the self-cleavage came out at 0.84.

In the case of G50A U37G, the self-cleavage is 0.74.

On to G50A U37A, for which the self-cleavage was 0.38.

Regarding G50U U24C, the self-cleavage turned out to be 0.28.

Regarding G50U U24A, the self-cleavage stood at 0.13.

In the case of G50U U24G, the self-cleavage was found to be 0.02.

In the case of G50A U12C, the self-cleavage came to 0.37.

Take G50A U12G: the self-cleavage was 0.11.

Take G50A U12A: the self-cleavage was determined as 0.44.

Regarding C52A G50U, the self-cleavage was found to be 0.25.

C52A G50A: the self-cleavage amounted to 0.69.

Turning to C52A G50C, the self-cleavage was found to be 0.14.

For the variant G50A G53U, the self-cleavage stood at 0.9.

Regarding G50A G53A, the self-cleavage is 0.94.

In the case of G50A G53C, the self-cleavage worked out at 0.32.

Regarding G51C, the self-cleavage was 0.17.

G51U: the self-cleavage stood at 0.44.

In the case of G51A, the self-cleavage was 0.77.

As to C52U G13C, the self-cleavage came to 0.01.

For the variant C52U G13A, the self-cleavage is 0.14.

As to C52U G13U, the self-cleavage is 0.05.

As for C52G G42C, the self-cleavage was determined as 0.22.

With C52G G42U, the self-cleavage worked out at 0.14.

Regarding C52G G42A, the self-cleavage came out at 0.75.

Take G51A G53U: the self-cleavage amounted to 0.17.

G51A G53A: the self-cleavage came to 0.64.

Regarding G51A G53C, the self-cleavage amounted to 0.06.

On to C52A G23C, for which the self-cleavage came out at 0.06.

In the case of C52A G23A, the self-cleavage is 0.17.

On to C52A G23U, for which the self-cleavage stood at 0.09.

Regarding G51A U43C, the self-cleavage turned out to be 0.2.

In the case of G51A U43A, the self-cleavage turned out to be 0.25.

Regarding G51A U43G, the self-cleavage is 0.1.

As for G51U G54A, the self-cleavage worked out at 0.25.

For G51U G54C, the self-cleavage amounted to 0.51.

In the case of G51U G54U, the self-cleavage came to 0.4.

For the variant G49U U24C, the self-cleavage came out at 0.04.

Consider G49U U24G, for which the self-cleavage came out at 0.02.

Consider G49U U24A, for which the self-cleavage is 0.04.

Consider G49U U12A, for which the self-cleavage stood at 0.09.

In the case of G49U U12G, the self-cleavage was found to be 0.07.

With G49U U12C, the self-cleavage worked out at 0.04.

G50A U43A: the self-cleavage was 0.38.

In the case of G50A U43G, the self-cleavage is 0.15.

On to G50A U43C, for which the self-cleavage came to 0.35.

In the case of G49U, the self-cleavage stood at 0.23.

With G49U G54U, the self-cleavage came out at 0.26.

For G49U G54C, the self-cleavage is 0.06.

Regarding G49U G54A, the self-cleavage amounted to 0.1.

For the variant G51C U24A, the self-cleavage was 0.04.

For the variant G51C U24C, the self-cleavage is 0.04.

As to G51C U24G, the self-cleavage was found to be 0.02.

With G51C G53U, the self-cleavage worked out at 0.06.

In the case of G51C G53C, the self-cleavage stood at 0.04.

In the case of G51C G53A, the self-cleavage is 0.07.

Consider G50U G53U, for which the self-cleavage came to 0.37.

As for G50U G53C, the self-cleavage worked out at 0.09.

For the variant G50U G53A, the self-cleavage came out at 0.61.

In the case of G51A G54C, the self-cleavage came to 0.95.

For G51A G54A, the self-cleavage was 0.85.

For the variant G51A G54U, the self-cleavage came out at 0.83.

As to C52A U24A, the self-cleavage amounted to 0.14.

In the case of C52A U24G, the self-cleavage came out at 0.04.

C52A U24C: the self-cleavage was found to be 0.18.

For C52G G49A, the self-cleavage is 0.2.

In the case of C52G G49U, the self-cleavage was 0.13.

For C52G G49C, the self-cleavage stood at 0.07.

Regarding G51C U12C, the self-cleavage was determined as 0.04.

Consider G51C U12A, for which the self-cleavage was determined as 0.05.

Consider G51C U12G, for which the self-cleavage stood at 0.05.

As to C52A G35U, the self-cleavage was found to be 0.81.

On to C52A G35A, for which the self-cleavage turned out to be 0.8.

For the variant C52A G35C, the self-cleavage came out at 0.22.

As to C52U G23U, the self-cleavage came to 0.25.

Regarding C52U G23A, the self-cleavage worked out at 0.68.

With C52U G23C, the self-cleavage is 0.06.

As to G49U G50A, the self-cleavage stood at 0.5.

Consider G49U G50C, for which the self-cleavage was 0.31.

Regarding G49U G50U, the self-cleavage stood at 0.21.

Take C52U G19C: the self-cleavage turned out to be 0.18.

On to C52U G19A, for which the self-cleavage is 0.93.

Take C52U G19U: the self-cleavage was found to be 0.48.

G51C U43C: the self-cleavage was determined as 0.06.

Consider G51C U43G, for which the self-cleavage was 0.06.

On to G51C U43A, for which the self-cleavage came to 0.06.

Turning to G51U U24A, the self-cleavage worked out at 0.05.

Turning to G51U U24C, the self-cleavage came out at 0.05.

Turning to G51U U24G, the self-cleavage was found to be 0.02.

Consider G51U G53C, for which the self-cleavage is 0.05.

G51U G53U: the self-cleavage is 0.12.

Turning to G51U G53A, the self-cleavage is 0.19.

For the variant C52A G48A, the self-cleavage was 0.14.

Regarding C52A G48C, the self-cleavage is 0.1.

As for C52A G48U, the self-cleavage was 0.07.

In the case of C52G G23C, the self-cleavage amounted to 0.09.

As to C52G G23A, the self-cleavage amounted to 0.28.

As for C52G G23U, the self-cleavage stood at 0.14.

On to G49U U43C, for which the self-cleavage is 0.04.

Regarding G49U U43A, the self-cleavage came to 0.08.

As to G49U U43G, the self-cleavage stood at 0.06.

Take C52A G44C: the self-cleavage worked out at 0.96.

For the variant C52A G44A, the self-cleavage was 0.98.

For the variant C52A G44U, the self-cleavage was determined as 0.93.

As for G51U U12G, the self-cleavage was found to be 0.05.

As to G51U U12C, the self-cleavage turned out to be 0.08.

As to G51U U12A, the self-cleavage was 0.09.

As for G50A U24G, the self-cleavage was determined as 0.02.

With G50A U24A, the self-cleavage is 0.6.

Consider G50A U24C, for which the self-cleavage is 0.64.

On to C52G G19C, for which the self-cleavage amounted to 0.14.

For the variant C52G G19A, the self-cleavage came to 0.55.

In the case of C52G G19U, the self-cleavage was 0.27.

(Values after the RNAGym collection of RNA variant scans (doi:10.1002/anie.201605470).)
